Test results from ChEMBL document CHEMBL3992537, “Design, Synthesis, and Biological Evaluation of Small, High-Affinity Siglec-7 Ligands: Toward Novel Inhibitors of Cancer Immune Evasion” (J Med Chem, 2017).
Activity calls are given as the source filed them. The rule behind the calls is not given here.

Legend:
[1] = target: T1, Sialic acid-binding Ig-like lectin 7 (Homo sapiens, UniProt Q9Y286); test: Binding affinity to human IgG1-fused Siglec-7-Fc assessed as inhibition of Siglec-7-Fc binding to RBC preincubated for 10 mins followed by RBC addition measured after 20 mins by FACS analysis relative to sodium (4S,5R,6R)-5-acetamido-4-hydroxy-2-methoxy-6-((1R,2R)-1,2,3 trihydroxypropyl)tetrahydro-2H-pyran-2-carboxylate
T1 sequence (Q9Y286 whole entry, the tested form may be a part): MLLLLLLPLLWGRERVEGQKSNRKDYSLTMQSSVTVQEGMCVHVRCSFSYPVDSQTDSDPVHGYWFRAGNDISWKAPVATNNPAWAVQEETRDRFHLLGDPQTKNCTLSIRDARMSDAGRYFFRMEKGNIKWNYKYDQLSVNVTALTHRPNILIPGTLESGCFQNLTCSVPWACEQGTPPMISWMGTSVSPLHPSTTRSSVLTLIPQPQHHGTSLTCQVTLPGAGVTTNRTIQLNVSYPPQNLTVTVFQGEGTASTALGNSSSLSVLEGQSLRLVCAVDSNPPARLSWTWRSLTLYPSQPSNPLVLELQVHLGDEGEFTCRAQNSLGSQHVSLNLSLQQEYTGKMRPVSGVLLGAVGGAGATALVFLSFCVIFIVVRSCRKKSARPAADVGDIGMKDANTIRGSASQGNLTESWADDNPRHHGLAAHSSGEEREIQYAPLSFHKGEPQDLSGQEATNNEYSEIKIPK
How it was run: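 RBC flow-cytometry competition as above: Siglec-7-Fc 0.2 μg/mL with ligand 10 min at RT, then RBCs 20 min on ice, detected by anti-Fc-biotin/streptavidin-PE MFI. The reference ligand α-Me Neu5Ac is run in the same test. Relative inhibitory potency is calculated intra-test against it to offset inter-test variation from fresh RBCs.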

[2] = target: T1, Sialic acid-binding Ig-like lectin 7; test: Ratio of 3'sialyllactose Kd to relative inhibitory potency of test compound for human IgG1-fused Siglec-7-Fc by ELISA
How it was run: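 The Kd value is extrapolated by dividing the known Kd of 3′sialyllactose by the ELISA relative inhibitory potency. The ELISA uses plate-bound 6′sialyl-LacNAc-polyacrylamide with AP-precomplexed Siglec-7-Fc, 2.5 h at 37 °C, read at 405 nm.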

K562 = test: Cytotoxicity against human K562 cells assessed as viable cells; format: cell-based
[3] = target: T1, Sialic acid-binding Ig-like lectin 7; test: Binding affinity to human IgG1-fused Siglec-7-Fc measured after 2.5 hrs by ELISA
How it was run: (§1)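 Streptavidin-coated plates carry 4 μg/mL biotinylated 6′sialyl-N-acetyllactosamine-polyacrylamide and are BSA-blocked. Ligand 10-fold dilutions (1 mM to 1 × 10⁻⁵ mM, PBS) and hSiglec7-Fc precomplexed with AP anti-human IgG are added for 2.5 h at 37 °C. Plates are developed with p-nitrophenyl phosphate (pH 9.8) and read at 405 nm for IC50. 3′- and 6′-sialyllactose serve as references for relative potency.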

[4] = target: T1, Sialic acid-binding Ig-like lectin 7; test: Binding affinity to human IgG1-fused Siglec-7-Fc measured after 2.5 hrs by ELISA relative to 3'sialyllactose; how it was run: as §1
[5] = target: T1, Sialic acid-binding Ig-like lectin 7; test: Binding affinity to human IgG1-fused Siglec-7-Fc assessed as inhibition of Siglec-7-Fc binding to RBC preincubated for 10 mins followed by RBC addition measured after 20 mins by FACS analysis
How it was run: (§2)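 Siglec-7-Fc (human IgG1 fusion), 0.2 μg/mL, premixed 10 min at RT in PBS with inhibitor dilution series. The mix is then added to pelleted freshly isolated human RBCs (0.1% suspension) for 20 min on ice. Bound Fc is detected with biotin goat anti-human Fc (10 μg/mL) and streptavidin-PE, then formaldehyde-fixed and read by flow cytometry. % inhibition is from MFI, with unstained RBCs as 100% and no inhibitor as 0%. IC50 derived.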

[6] = Cytotoxicity against human MEL1106 cells assessed as viable cells; format: cell-based
[7] = target: Sialic acid-binding Ig-like lectin 9 (Homo sapiens) (UniProt Q9Y336); test: Binding affinity to human IgG1-fused Siglec-9-Fc assessed as inhibition of Siglec-9-Fc binding to K562 cells preincubated for 10 mins followed by K562 cell addition measured after 20 mins by FACS analysis
Chain of Sialic acid-binding Ig-like lectin 9 (Homo sapiens) (Q9Y336 whole entry, the tested form may be a part): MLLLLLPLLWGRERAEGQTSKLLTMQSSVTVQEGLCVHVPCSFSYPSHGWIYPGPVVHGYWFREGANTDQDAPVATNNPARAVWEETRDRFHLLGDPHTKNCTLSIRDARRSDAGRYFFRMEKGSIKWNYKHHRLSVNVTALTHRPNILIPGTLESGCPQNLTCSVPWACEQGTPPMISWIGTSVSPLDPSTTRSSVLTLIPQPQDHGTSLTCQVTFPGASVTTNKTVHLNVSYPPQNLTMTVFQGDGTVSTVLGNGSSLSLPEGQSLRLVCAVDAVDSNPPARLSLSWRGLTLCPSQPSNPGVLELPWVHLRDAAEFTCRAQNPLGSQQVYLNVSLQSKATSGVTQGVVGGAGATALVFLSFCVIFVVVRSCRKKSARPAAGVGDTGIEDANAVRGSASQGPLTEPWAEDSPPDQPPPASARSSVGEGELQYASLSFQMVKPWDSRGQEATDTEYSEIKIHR
How it was run: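 Human IgG1-fused Siglec-9-Fc is preincubated with inhibitor dilutions, then co-incubated with K562 cells instead of RBCs. Later steps follow the RBC assay: anti-Fc-biotin and streptavidin-PE detection, fixation, and flow cytometry. Inhibition is calculated from MFI as for RBCs. At least three independent experiments.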

[8] = Cytotoxicity against human NK cells assessed as viable cells up to 10 mM; format: cell-based; conditions: nk cell
How it was run: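 Human NK cells are isolated by negative selection from PBMCs and prestimulated 24 h with 100 IU/mL IL-2. They are then incubated 24 h with the Siglec-7 inhibitor at concentrations up to 10 mM. Viability is assessed by live–dead staining and flow cytometry.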

[9] = target: T1, Sialic acid-binding Ig-like lectin 7; test: Binding affinity to human IgG1-fused Siglec-7-Fc; how it was run: as §2

| SMILES | fold change (FC) [1] | further results |
| --- | --- | --- |
| COC1(C(=O)O)C[C@H](O)[C@@H](NC(C)=O)[C@H]([C@H](O)[C@H](O)CNC(=O)Cc2cccc3ccccc23)O1 (some centres undefined) | < 1.5 |  |
| CC(=O)N[C@H]1[C@H]([C@H](O)[C@H](O)CNS(C)(=O)=O)O[C@@](OCCCn2cc(-c3ccc(-c4ccccc4)cc3)nn2)(C(=O)[O-])C[C@@H]1O.[Na+] | 3120 | Ratio [2]: 4.8; Activity (K562): Non-Toxic; IC50 [3]: 260 µM; fold change (FC) [4]: 141; IC50 [5]: 2.6 µM; Activity [6]: Non-Toxic; inhibition [7]: Active; Activity [8]: Non-Toxic |
| CC(=O)N[C@H]1[C@H]([C@H](O)[C@H](O)CO)O[C@@](OC[C@H]2O[C@@H](O[C@H]3[C@H](O)[C@@H](O)[C@H](O)O[C@@H]3CO)[C@H](O)[C@@H](O)[C@H]2O)(C(=O)O)C[C@@H]1O |  | Kd [9]: 240 µM; IC50 [3]: 25600 µM; fold change (FC) [4]: 1.4 |
| COC1(C(=O)O)C[C@H](O)[C@@H](NC(C)=O)[C@H]([C@H](O)[C@H](O)CO)O1 (some centres undefined) |  | IC50 [5]: 8070 µM |
| COC1(C(=O)O)C[C@H](O)[C@@H](NC(C)=O)[C@H]([C@H](O)[C@H](O)CNC(=O)CC2CCCCC2)O1 (some centres undefined) | < 1.5 |  |
| COC1(C(=O)O)C[C@H](O)[C@@H](NC(C)=O)[C@H]([C@H](O)[C@H](O)CNC(=O)Cc2ccc(-c3ccccc3)cc2)O1 (some centres undefined) | 4.5 |  |
| CCCNC[C@@H](O)[C@@H](O)[C@@H]1O[C@@](OCCCn2cc(-c3ccc(-c4ccccc4)cc3)nn2)(C(=O)O)C[C@H](O)[C@H]1NC(C)=O | < 0.5 |  |
| CC(=O)N[C@H]1[C@H]([C@H](O)[C@H](O)CNS(=O)(=O)NC(=O)OCc2ccccc2)O[C@@](OCCCn2cc(-c3ccc(-c4ccccc4)cc3)nn2)(C(=O)O)C[C@@H]1O | 0.27 |  |
| CC(=O)N[C@H]1[C@H]([C@H](O)[C@H](O)CNC(=O)C(=O)O)O[C@@](OCCCn2cc(-c3ccc(-c4ccccc4)cc3)nn2)(C(=O)O)C[C@@H]1O | 3.6 |  |
| COC1(C(=O)O)C[C@H](O)[C@@H](NC(C)=O)[C@H]([C@H](O)[C@H](O)CNC(=O)C(=O)Nc2ccccc2)O1 (some centres undefined) | 58 |  |
| CC(=O)N[C@H]1[C@H]([C@H](O)[C@H](O)CNS(=O)(=O)Cc2ccccc2)O[C@@](OCCCn2cc(-c3ccc(-c4ccccc4)cc3)nn2)(C(=O)O)C[C@@H]1O | 0.17 |  |
| CC(=O)N[C@H]1[C@H]([C@H](O)[C@H](O)CN)O[C@@](OCCCn2cc(-c3ccc(-c4ccccc4)cc3)nn2)(C(=O)O)C[C@@H]1O | 0.24 |  |
| COC1(C(=O)O)C[C@H](O)[C@@H](NC(C)=O)[C@H]([C@H](O)[C@H](O)CNC(=O)Cc2ccc3ccccc3c2)O1 (some centres undefined) | 8.2 |  |
| CC(=O)N[C@H]1[C@H]([C@H](O)[C@H](O)CNS(=O)(=O)NS(N)(=O)=O)O[C@@](OCCCn2cc(-c3ccc(-c4ccccc4)cc3)nn2)(C(=O)O)C[C@@H]1O | 1 |  |
| CC(=O)N[C@H]1[C@H]([C@H](O)[C@H](O)CNC(=O)C(=O)Nc2ccccc2)O[C@@](OCCCn2cc(-c3ccc(-c4ccccc4)cc3)nn2)(C(=O)O)C[C@@H]1O | 6.8 |  |
| CC(=O)N[C@H]1[C@H]([C@H](O)[C@H](O)CS)O[C@@](OCCCn2cc(-c3ccc(-c4ccccc4)cc3)nn2)(C(=O)O)C[C@@H]1O | 0.52 |  |
| CCS(=O)(=O)NC[C@@H](O)[C@@H](O)[C@@H]1O[C@@](OCCCn2cc(-c3ccc(-c4ccccc4)cc3)nn2)(C(=O)O)C[C@H](O)[C@H]1NC(C)=O | 5210 | Ratio [2]: 4.2; IC50 [3]: 230 µM; fold change (FC) [4]: 161; IC50 [5]: 1.6 µM |
| CC(=O)N[C@H]1[C@H]([C@H](O)[C@H](O)CNS(=O)(=O)c2cccc3c(N(C)C)cccc23)O[C@@](OCCCn2cc(-c3ccc(-c4ccccc4)cc3)nn2)(C(=O)O)C[C@@H]1O | 0.09 |  |
| COC1(C(=O)O)C[C@H](O)[C@@H](NC(C)=O)[C@H]([C@H](O)[C@H](O)CNC(=O)C(N)=O)O1 (some centres undefined) | 4.1 |  |

| SMILES | fold change (FC) [1] | further results |
| --- | --- | --- |
| CC(=O)N[C@H]1[C@H]([C@H](O)[C@H](O)CNCc2ccccc2)O[C@@](OCCCn2cc(-c3ccc(-c4ccccc4)cc3)nn2)(C(=O)O)C[C@@H]1O | < 0.5 |  |
| CC(=O)N[C@H]1[C@H]([C@H](O)[C@H](O)CNS(=O)(=O)C(F)(F)F)O[C@@](OCCCn2cc(-c3ccc(-c4ccccc4)cc3)nn2)(C(=O)O)C[C@@H]1O | 0.41 |  |
| CC(=O)N[C@H]1[C@H]([C@H](O)[C@H](O)CNS(=O)(=O)O)O[C@@](OCCCn2cc(-c3ccc(-c4ccccc4)cc3)nn2)(C(=O)O)C[C@@H]1O | 33 |  |
| COC1(C(=O)O)C[C@H](O)[C@@H](NC(C)=O)[C@H]([C@H](O)[C@H](O)CNC(=O)c2ccccc2)O1 (some centres undefined) | < 1.5 |  |
| CC(=O)N[C@H]1[C@H]([C@H](O)[C@H](O)CNc2c(O)c(=O)c2=O)O[C@@](OCCCn2cc(-c3ccc(-c4ccccc4)cc3)nn2)(C(=O)O)C[C@@H]1O | 0.28 |  |
| COC1(C(=O)O)C[C@H](O)[C@@H](NC(C)=O)[C@H]([C@H](O)[C@H](O)CNC(=O)c2ccc(-c3ccccc3)cc2)O1 (some centres undefined) | < 1.5 |  |
| COC1(C(=O)O)C[C@H](O)[C@@H](NC(C)=O)[C@H]([C@H](O)[C@H](O)CNC(=O)Nc2ccccc2)O1 (some centres undefined) | < 1 |  |
| CCCCS(=O)(=O)NC[C@@H](O)[C@@H](O)[C@@H]1O[C@@](OCCCn2cc(-c3ccc(-c4ccccc4)cc3)nn2)(C(=O)O)C[C@H](O)[C@H]1NC(C)=O | 0.16 |  |
| CC(=O)NC[C@@H](O)[C@@H](O)[C@@H]1O[C@@](OCCCn2cc(-c3ccc(-c4ccccc4)cc3)nn2)(C(=O)O)C[C@H](O)[C@H]1NC(C)=O | 0.73 |  |
| COC1(C(=O)O)C[C@H](O)[C@@H](NC(C)=O)[C@H]([C@H](O)[C@H](O)CNC(=O)Cc2ccccc2)O1 (some centres undefined) | 10 |  |
| COC1(C(=O)O)C[C@H](O)[C@@H](NC(C)=O)[C@H]([C@H](O)[C@H](O)CNC(=O)CC23CC4CC(CC(C4)C2)C3)O1 (some centres undefined) | < 1.5 |  |
| CC(=O)N[C@H]1[C@H]([C@H](O)[C@@H](C)O)O[C@@](OCCCn2cc(-c3ccc(-c4ccccc4)cc3)nn2)(C(=O)O)C[C@@H]1O | 0.15 |  |
| CC(=O)N[C@H]1[C@H]([C@H](O)[C@H](O)CNC(=O)C(N)=O)O[C@@](OCCCn2cc(-c3ccc(-c4ccccc4)cc3)nn2)(C(=O)O)C[C@@H]1O | 3.5 |  |
| CCCS(=O)(=O)NC[C@@H](O)[C@@H](O)[C@@H]1O[C@@](OCCCn2cc(-c3ccc(-c4ccccc4)cc3)nn2)(C(=O)O)C[C@H](O)[C@H]1NC(C)=O | 0.33 |  |
| CC(=O)N[C@H]1[C@H]([C@H](O)[C@H](O)CNC(=O)Cc2ccccc2)O[C@@](OCCCn2cc(-c3ccc(-c4ccccc4)cc3)nn2)(C(=O)O)C[C@@H]1O | 0.6 |  |
| CC(=O)N[C@H]1[C@H]([C@H](O)[C@H](O)CO)O[C@@](O[C@H]2[C@@H](O)[C@@H](CO)O[C@@H](O[C@H]3[C@H](O)[C@@H](O)[C@H](O)O[C@@H]3CO)[C@@H]2O)(C(=O)O)C[C@@H]1O |  | Kd [9]: 680 µM; IC50 [3]: 36900 µM |
| CC(=O)N[C@H]1[C@H]([C@H](O)[C@H](O)CNS(=O)(=O)c2ccccc2)O[C@@](OCCCn2cc(-c3ccc(-c4ccccc4)cc3)nn2)(C(=O)O)C[C@@H]1O | 0.49 |  |
| CC(=O)N[C@H]1[C@H]([C@H](O)[C@H](O)CNS(N)(=O)=O)O[C@@](OCCCn2cc(-c3ccc(-c4ccccc4)cc3)nn2)(C(=O)O)C[C@@H]1O | 0.45 |  |
| CC(=O)N[C@H]1[C@H]([C@H](O)[C@H](O)CO)O[C@@](OCCCn2cc(-c3ccc(-c4ccccc4)cc3)nn2)(C(=O)O)C[C@@H]1O | 152 | IC50 [5]: 53 µM |
